The values below come from PubChem BioAssay.

Unmarked numbers belong to inactive results. Inconclusive results are not listed. Active and inactive are the calls of the source.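 How the source made its calls, unless noted: active means inhibition over a set limit, the all-compound mean plus 3 SD, in both replicate runs; inconclusive means over that limit in just one replicate run; inactive means at or under that limit in both runs.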

The nature of test [1]: S. cerevisiae growth inhibition in permissive medium (OD615), pilot counter-assay for S. cerevisiae lifespan shortening project, permissive growth control (AID 705;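 active means growth inhibition above 25% in both replicates, a cutoff set 3 SD above the mean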). As to conditions: OD615, 24 h, at 10 µM, active compounds read high. The method, boiled down: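 Material: engineered DeaD yeast; Compound: one dose 10 µM, DMSO 0.25% final; Detection: absorbance (optical density) at 615 nm; Buffer or medium: permissive raffinose/galactose medium; Timing: 24 h exposure, 30 °C.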

The nature of test [2]: S. cerevisiae growth inhibition in restrictive medium, OD615, pilot screen, restrictive growth control, yeast lifespan reduction project (AID 706;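 active means growth inhibition above a set limit, 3 SD over mean compound inhibition, in both replicates, cut at about 43% in these data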;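 further: modified DeaD lifespan yeast strain shifted to restrictive glucose medium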). Conditions: OD615, 48 h, at 10 µM, active compounds read high. The method, boiled down: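 Buffer or medium: restrictive glucose medium (CSMM-D); test system: modified S. cerevisiae; doses: single dose of 10 µM compound final, 0.25% DMSO; schedule: 48 h compound exposure at 30 °C; detection: absorbance (optical density) measured at 615 nm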

The nature of test [3]: doxorubicin toxicity protection in MRP-1 cells – H69AR cells, CellTiter-Glo, duplicate, MRP-1 activator project, pilot screen (AID 807;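 active means viability increase at or above a cutoff of the median across tested compounds plus 3 SD, cut at about 8.5% in these data, passing the limit was not always enough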;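 further: compound pretreatment 18-22 h then 72 h combined with doxorubicin; 0% = doxorubicin alone and 100% = vehicle without doxorubicin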). Conditions: H69AR viability with doxorubicin, CellTiter-Glo luminescence; at 10 µM; active compounds read high. A general note: In ATP-based viability assays light output follows the ATP content of the culture.
Test [4] is described as follows: viability of HCT116 without oncogenic beta-catenin – human colon tumor cells, pilot screen (AID 823;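 active means cell viability at or below a set limit in both duplicate runs, the limit being the all-compound median minus 4 SD, cut at about 23% in these data, passing the limit was not always enough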;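 further: 0% = wells killed by 20 µM Hyamine and 100% = untreated DMSO cell wells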). As to conditions: HCT116 beta-catenin knockout viability, CellTiter-Glo, 60 h; at 10 µM; active compounds read low.
Test [5] can be described thus: viability of PTEN-null HCT116 cells – cell-based, HCT116 clonal line, CellTiter-Glo, pilot screen (AID 824;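 active means viability at or below 27.92% in each of two runs, the all-compound median minus 4 SD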;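 further: 0% = 20 µM Hyamine control and 100% = vehicle cell control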). Conditions: HCT116 PTEN-deleted viability, 60 h, at 10 µM, active compounds read low.
The nature of test [6]: RAM pathway blockade in budding yeast – dse1pr::URA3 reporter, 5-FOA selection, pilot screen (AID 869).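 Further: 0% = DMSO wells with no growth and 100% = 10 µM 1-NA-PP1 with full growth; RAM network block rescues cells from 5-FOA so hits raise OD615 growth.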 Conditions: S. cerevisiae dse1pr::URA3 5-FOA growth, OD615, 2 d; at 10 µM; active compounds read high; strain carries analog-sensitive mutant Cbk1 kinase.
The nature of test [7]: RAM signaling pathway blockade in yeast – S. cerevisiae, Pdr1DBD-CYC8 efflux-inhibited sensitized strain, primary screen (AID 1298;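 active means RAM network inhibition above 8.4% in each of two replicates, 3 SD over the compound average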;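 further: 0% = DMSO untreated cells without growth and 100% = 10 µM 1-NA-PP1 full growth; higher means more yeast growth rescued from 5-FOA killing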). As to conditions: S. cerevisiae cbk1-as DSE1-URA3 strain, 5-FOA growth OD615, 2 d; at 50 µM; active compounds read high.

The viability is a read-out of living cells in per cent, often relative to untreated cells. Broadly, the inhibition is the change of the read-out against control, counted positive when it falls. Turning to `Cc1ccc(CCN2CC(C(=O)NCc3cccnc3)CC2=O)cc1` (centres undefined), the growth inhibition in test [1] is 6%; in test [2] it was 5.13%. For the same compound, the viability increase in test [3] is -0.64%. Further, the viability is 104% in test [4] and 94.5% in test [5]. In addition, in test [6], the inhibition was 2.59%. Also, the RAM network inhibition in test [7] is -0.99%.
Consider `c1csc(Cc2nc(-c3ccc(-n4cccc4)cc3)no2)c1`, for which the figures for the growth inhibition in test [1] and in test [2] were -6.69% and -14.7%, respectively. The viability increase in test [3] is -0.35%. Besides, the viability in test [4] is 106%; in test [5] it was 93.8%. In addition, the inhibition in test [6] was 3.12%. In test [7], the RAM network inhibition is 1.65%.
Regarding `Cc1ccc(C2CC(c3ccccc3Cl)n3nc(N)nc3N2)cc1` (centres undefined), the growth inhibition was 0.815% in test [1] and 6.86% in test [2]. The viability increase in test [3] is 2.22%. Besides, the viability in test [4] was 99.7%; in test [5], 92.5%. For the same compound, in test [6], the inhibition is 1.88%. The RAM network inhibition in test [7] was 1.81%.
For the compound `O=C(c1ccc2snnc2c1)N1CCCC1`, the results for the growth inhibition in test [1] and in test [2] were -11.3% and -4.86%, respectively. The viability increase in test [3] is -0.66%. For the same compound, the results for the viability in test [4] and in test [5] were 99.7% and 94.2%, respectively. In addition, the inhibition in test [6] was 1.14%. Also, in test [7], the RAM network inhibition is 4.99%.
For `CC(=O)N1c2ccccc2N(Cc2ccc(C)cc2C)C(=O)C1(C)C`, the growth inhibition is -6.6% in test [1] and 5.81% in test [2]. In addition, in test [3], the viability increase was -6.55%. The viability in test [4] was 16% (active); in test [5], 20.7% (active). In test [6], the inhibition is 1.14%. The RAM network inhibition in test [7] was 9.4%.
Take `Cc1cccc(CCNC(=O)c2nnc(Cc3ccc(Cl)cc3)o2)c1`: the growth inhibition in test [1] was -3.04%; in test [2] it was 1.66%. For the same compound, in test [3], the viability increase is 0.18%. In addition, the viability in test [4] was 102%; in test [5], 95.5%. The inhibition in test [6] is 1.27%. Moreover, the RAM network inhibition in test [7] is 6.94%.
On to `O=C(c1ccc(-c2ccccc2)cc1)N1CCCC1`, for which the growth inhibition in test [1] is 0.63%; in test [2], -4.7%. In test [3], the viability increase is 0.06%. For the same compound, the values for the viability in test [4] and in test [5] were 94.9% and 98.8%, respectively. Moreover, in test [6], the inhibition was 0.02%. Moreover, the RAM network inhibition in test [7] is 10.3%.
As to `CSC1=NCCN1C(=O)Cc1ccc(F)cc1`, the growth inhibition in test [1] is -0.72%; in test [2], 0.85%. Further, the viability increase in test [3] is 2.96%. Also, the viability is 105% in test [4] and 103% in test [5]. For the same compound, in test [6], the inhibition was 0.725%. For the same compound, the RAM network inhibition in test [7] is 4.04%.
`CC(C)(Oc1ccc(Cl)cc1)C(=O)NCc1ccco1`: the growth inhibition was -1.12% in test [1] and -0.2% in test [2]. The viability increase in test [3] was -4.22%. Further, the viability in test [4] is 87.2%; in test [5], 80%. In addition, the inhibition in test [6] is 1.18%. Moreover, the RAM network inhibition in test [7] is 5.92%.
In the case of `CCOC(=O)C1CCN(S(=O)(=O)c2cccc3nonc23)CC1`, the growth inhibition is -5.04% in test [1] and -10.7% in test [2]. The viability increase in test [3] is 0.01%. Besides, the viability in test [4] is 100%; in test [5], 96.8%. In test [6], the inhibition is 1.46%. Also, in test [7], the RAM network inhibition was -1.5%.
For the compound `CCCCN(C)CCNC(=O)Cn1c(=O)sc2ccccc21`, the results for the growth inhibition in test [1] and in test [2] were -0.71% and 4.21%, respectively. Moreover, the viability increase in test [3] is -2.43%. Besides, the viability was 99% in test [4] and 96.6% in test [5]. The inhibition in test [6] was 1.31%. In test [7], the RAM network inhibition is 5.27%.
Turning to `Cc1nc(Cc2nnc(SCc3nc(N)nc(Nc4ccccc4C)n3)o2)cs1`, the growth inhibition in test [1] was -3.24%; in test [2], 20.5%. Moreover, in test [3], the viability increase was -1.28%. Moreover, the figures for the viability in test [4] and in test [5] were 98.7% and 97.5%, respectively. Further, in test [6], the inhibition was 0.85%. The RAM network inhibition in test [7] was 5.96%.
`C=CCn1c(C)c(C(C)=O)c(SC)nc1=S`: the values for the growth inhibition in test [1] and in test [2] were -2.37% and 17.1%, respectively. In test [3], the viability increase is -1.99%. Besides, the viability was 101% in test [4] and 99.8% in test [5]. The inhibition in test [6] was 0.34%. In addition, the RAM network inhibition in test [7] is 5.32%.
As to `COc1ccc(CCNC(=O)COC(=O)c2cnc(C)cn2)cc1OC`, the figures for the growth inhibition in test [1] and in test [2] were -8.52% and -14.6%, respectively. The viability increase in test [3] was 1.73%. Further, the viability in test [4] is 106%; in test [5] it was 100%. In addition, the inhibition in test [6] was 0.395%. In addition, the RAM network inhibition in test [7] was 2.42%.
`CC1Cc2nc(SCC(=O)NCCc3ccccc3)n(C)c(=O)c2S1` (centres undefined): the growth inhibition in test [1] was -11.5%; in test [2], -1.29%. In test [3], the viability increase is -2.25%. In addition, the viability in test [4] is 100%; in test [5] it was 104%. For the same compound, the inhibition in test [6] is 1.77%. Besides, the RAM network inhibition in test [7] was 2.27%.
On to `COc1ccc(-n2c(Cc3cccn3C)nnc2SCC(=O)N2CCOCC2)cc1`, for which the growth inhibition is 3.14% in test [1] and 10.2% in test [2]. Also, in test [3], the viability increase was -1.11%. For the same compound, the viability in test [4] is 103%; in test [5], 96%. Further, the inhibition in test [6] is 1.11%. The RAM network inhibition in test [7] was 0.98%.
For `O=C(Cn1c(=O)oc2cc(S(=O)(=O)N3CCc4ccccc43)ccc21)N1CCCCC1`, the growth inhibition in test [1] is -2.98%; in test [2] it was -7.46%. The viability increase in test [3] is -2.88%. Besides, the values for the viability in test [4] and in test [5] were 98.1% and 80.5%, respectively. Moreover, in test [6], the inhibition was -0.125%. Also, the RAM network inhibition in test [7] was 2.79%.
